This note sets out measurements from ChEMBL document CHEMBL4837245, “Discovery of VU6028418: A Highly Selective and Orally Bioavailable M4 Muscarinic Acetylcholine Receptor Antagonist” (ACS Med Chem Lett, 2021).

Structures are written as SMILES. pEC50, pIC50: −log10 of the molar value. In brackets after ≈: the same amount, converted by molar mass.

In data set [1] the target is T1, CYP1A2 (Homo sapiens, UniProt P05177).
T1 sequence (P05177 whole entry): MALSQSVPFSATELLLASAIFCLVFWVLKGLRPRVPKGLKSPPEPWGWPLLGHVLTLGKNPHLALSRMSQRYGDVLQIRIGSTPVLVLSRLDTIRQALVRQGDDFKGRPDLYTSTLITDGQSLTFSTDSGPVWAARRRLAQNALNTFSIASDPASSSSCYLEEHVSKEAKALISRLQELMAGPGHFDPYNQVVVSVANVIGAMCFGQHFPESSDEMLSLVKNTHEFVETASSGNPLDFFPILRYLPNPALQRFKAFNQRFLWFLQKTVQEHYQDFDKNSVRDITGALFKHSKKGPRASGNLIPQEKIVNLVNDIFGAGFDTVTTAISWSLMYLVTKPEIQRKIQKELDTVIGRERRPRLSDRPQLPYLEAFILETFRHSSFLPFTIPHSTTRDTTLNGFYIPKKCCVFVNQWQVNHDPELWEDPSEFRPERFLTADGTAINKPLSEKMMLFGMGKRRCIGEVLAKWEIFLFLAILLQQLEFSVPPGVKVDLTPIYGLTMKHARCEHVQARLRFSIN
In words: Induction of CYP1A2 in human hepatocytes. The data set is classed as ADME, cell-based, Hepatocyte.

Data set [2] is described as follows: Oral bioavailability in Sprague-Dawley rat at 10 mg/kg measured upto 24 hrs by LC-MS/MS analysis. The data set is classed as ADME, organism-based. The note with it: in vivo. The method, boiled down:
(§1)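 Single iv and oral (suspension) dosing; iv/po doses 1/10 mg/kg in SD rat, 1/3 mg/kg in CD-1 mouse and beagle dog. Plasma PK parameters are means from two to three animals per species.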

Data set [3] concerns the target T2, CYP3A4 (Homo sapiens, UniProt P08684). Put plainly: Inhibition of CYP3A4 in human liver microsomes using midazolam as substrate preincubated for 15 mins followed by NADPH addition and measured after 8 mins by LC-MS/MS analysis. The data set is classed as ADME. Conditions: human, liver microsomes, probe midazolam; time 23 min; read-out: INH. The essentials: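 Cocktail CYP450 inhibition assay run in human liver microsomes.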

The nature of data set [4]: AUC (0 to infinity) in Sprague-Dawley rat at 10 mg/kg, po measured upto 24 hrs by LC-MS/MS analysis. Format: ADME, organism-based. On the set-up: route oral, dose 10 mg/kg, time <=24. Conditions: in vivo. The method, boiled down: as §1
Data set [5] in a line: Clearance in Sprague-Dawley rat plasma at 1.0 mg/kg, iv measured upto 24 hrs by LC-MS/MS analysis. The data set is classed as ADME, organism-based. The essentials: as §1
Data set [6] concerns the target Sigma non-opioid intracellular receptor 1 (Homo sapiens, UniProt Q99720). Put plainly: Inhibition of human sigma1 receptor at 10 uM relative to control.
Data set [7] is described as follows: Kinetic solubility of compound at pH 6.8. Format: physicochemical. The note with it: buffer, read-out: Kinetic_solubility. The method, boiled down: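 Kinetic solubility measured at pH 6.8.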
Data set [8] addresses T2, CYP3A4. In words: Induction of CYP3A4 in human hepatocytes. The data set is classed as ADME, cell-based, Hepatocyte.
A short description of data set [9]: Cmax in Sprague-Dawley rat at 10 mg/kg, po measured upto 24 hrs by LC-MS/MS analysis. The data set is classed as ADME, organism-based. On the set-up: route oral, dose 10 mg/kg, time <=24. The note with it: in vivo. The essentials:
as §1

A short description of data set [10]: AUC (0 to infinity) in Beagle dog at 3 mg/kg, po measured upto 24 hrs by LC-MS/MS analysis. Format: ADME, organism-based, Canis lupus familiaris. On the set-up: route oral, dose 3 mg/kg, time <=24. The note with it: in vivo. The essentials: as §1
For data set [11], the target named is T3, Muscarinic acetylcholine receptor M2 (Homo sapiens, UniProt P08172).
T3 sequence (P08172 whole entry): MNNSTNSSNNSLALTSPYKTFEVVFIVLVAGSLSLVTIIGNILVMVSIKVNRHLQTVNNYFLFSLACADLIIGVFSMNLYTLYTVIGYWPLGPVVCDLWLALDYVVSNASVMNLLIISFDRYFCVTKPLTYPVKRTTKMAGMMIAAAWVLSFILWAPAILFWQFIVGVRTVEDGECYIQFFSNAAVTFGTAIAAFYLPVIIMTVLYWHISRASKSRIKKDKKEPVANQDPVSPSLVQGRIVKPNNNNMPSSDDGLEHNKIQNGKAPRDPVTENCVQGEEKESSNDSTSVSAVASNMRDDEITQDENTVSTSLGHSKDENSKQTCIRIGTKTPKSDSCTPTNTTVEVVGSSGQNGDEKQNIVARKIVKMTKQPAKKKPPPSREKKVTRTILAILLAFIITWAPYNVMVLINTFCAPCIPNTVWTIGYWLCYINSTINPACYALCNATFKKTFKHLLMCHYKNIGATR
Put plainly: Antagonist activity at human muscarinic M2 receptor expressed in CHO cells co-expressing Gqi5 assessed as inhibition of acetylcholine-induced calcium mobilization. The data set is classed as functional, cell-based. The essentials:
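CHO cells stably transfected with the given human mAChR subtype. Compound added before an EC80 concentration of acetylcholine; antagonism read as calcium mobilization. One independent determination in triplicate.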
In general terms: A change in cytosolic calcium serves as a functional read-out for many receptors and channels.

Data set [12] can be described thus: Ratio of drug concentration in brain to plasma of rat at 1 mg/kg, po after 1 hr. The data set is classed as ADME, organism-based. The essentials: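 At the end of the catalepsy study, 1 h after a 1 mg/kg oral dose in rats, total brain/plasma (Kp) and unbound brain/plasma (Kp,uu) ratios were determined.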
The nature of data set [13]: Volume of distribution at steady state in Sprague-Dawley rat at 1.0 mg/kg, iv measured upto 24 hrs by LC-MS/MS analysis. The data set is classed as ADME, organism-based. The note with it: in vivo, read-out: Vdss. The essentials: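 Pharmacokinetics in Sprague-Dawley rat, CD-1 mouse and beagle dog. Intravenous dose was 1 mg/kg in each species. Oral doses were given as a suspension: 10 mg/kg in rat, 3 mg/kg in mouse and dog. Each parameter is the mean of two to three animals.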

Data set [14] concerns the target Voltage-gated inwardly rectifying potassium channel KCNH2 (Homo sapiens, UniProt Q12809). In words: Inhibition of human ERG tail current by electrophysiological assay relative to control. The essentials:
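HEK cells, whole-cell electrophysiology. hERG tail current recorded at −40 mV after a depolarizing step to +30 mV; n = 3.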

The target of data set [15] is T4, Muscarinic acetylcholine receptor M4 (Homo sapiens, UniProt P08173).
T4 sequence (P08173 whole entry): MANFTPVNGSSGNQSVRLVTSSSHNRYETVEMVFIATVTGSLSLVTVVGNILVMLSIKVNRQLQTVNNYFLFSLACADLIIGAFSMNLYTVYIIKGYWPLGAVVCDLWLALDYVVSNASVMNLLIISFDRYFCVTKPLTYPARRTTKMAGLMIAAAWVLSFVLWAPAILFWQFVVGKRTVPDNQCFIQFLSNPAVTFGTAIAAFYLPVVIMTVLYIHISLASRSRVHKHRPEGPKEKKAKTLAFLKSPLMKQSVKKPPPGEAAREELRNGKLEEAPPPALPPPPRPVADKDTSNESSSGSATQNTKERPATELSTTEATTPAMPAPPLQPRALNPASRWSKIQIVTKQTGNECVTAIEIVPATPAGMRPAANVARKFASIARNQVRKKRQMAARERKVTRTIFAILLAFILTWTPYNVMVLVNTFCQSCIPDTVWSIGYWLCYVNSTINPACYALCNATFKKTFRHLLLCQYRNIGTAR
In words: Antagonist activity at human muscarinic acetylcholine M4 receptor expressed in CHO cells assessed as inhibition of acetylcholine-induced calcium mobilization. The data set is classed as functional, cell-based. The note with it: read-out: IC50.

Data set [16] is described as follows: Elimination half life in Sprague-Dawley rat at 1 mg/kg, iv measured upto 24 hrs by LC-MS/MS analysis. Format: ADME, organism-based. Conditions: in vivo, read-out: beta t1/2 (converted). The method, boiled down:
as §1

Data set [17] has as its system Rattus norvegicus. Put plainly: Reversal of haloperidol-induced catalepsy in rat at 3 mg/kg, po relative to control. Format: functional. The method, boiled down:
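Rat haloperidol-induced catalepsy model with oral test dosing at 0.3, 1 and 3 mg/kg alongside vehicle-treated controls. Read-out is latency to withdraw, also expressed as % reversal of catalepsy. Groups compared by ANOVA.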

T2 sequence (P08684 whole entry): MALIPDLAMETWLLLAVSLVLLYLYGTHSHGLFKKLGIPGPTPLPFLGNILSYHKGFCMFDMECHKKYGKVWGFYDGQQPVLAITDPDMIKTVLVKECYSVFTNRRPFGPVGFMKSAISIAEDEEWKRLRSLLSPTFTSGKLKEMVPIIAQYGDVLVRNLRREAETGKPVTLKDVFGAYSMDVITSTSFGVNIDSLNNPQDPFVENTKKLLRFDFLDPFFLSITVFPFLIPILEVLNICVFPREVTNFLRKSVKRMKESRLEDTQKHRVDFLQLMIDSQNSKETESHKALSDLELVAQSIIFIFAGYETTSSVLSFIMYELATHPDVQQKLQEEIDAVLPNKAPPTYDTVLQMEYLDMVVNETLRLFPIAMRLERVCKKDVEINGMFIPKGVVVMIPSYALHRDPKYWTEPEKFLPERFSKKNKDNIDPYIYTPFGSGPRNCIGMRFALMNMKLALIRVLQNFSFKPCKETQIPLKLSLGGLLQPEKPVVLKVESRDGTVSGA
Sigma non-opioid intracellular receptor 1, sequence (Q99720 whole entry): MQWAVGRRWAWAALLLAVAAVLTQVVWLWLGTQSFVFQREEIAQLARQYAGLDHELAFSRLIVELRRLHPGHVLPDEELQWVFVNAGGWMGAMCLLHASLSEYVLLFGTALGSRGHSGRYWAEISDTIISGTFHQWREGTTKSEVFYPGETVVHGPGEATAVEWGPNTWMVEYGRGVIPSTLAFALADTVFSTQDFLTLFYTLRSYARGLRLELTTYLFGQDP
Voltage-gated inwardly rectifying potassium channel KCNH2, sequence (Q12809 whole entry): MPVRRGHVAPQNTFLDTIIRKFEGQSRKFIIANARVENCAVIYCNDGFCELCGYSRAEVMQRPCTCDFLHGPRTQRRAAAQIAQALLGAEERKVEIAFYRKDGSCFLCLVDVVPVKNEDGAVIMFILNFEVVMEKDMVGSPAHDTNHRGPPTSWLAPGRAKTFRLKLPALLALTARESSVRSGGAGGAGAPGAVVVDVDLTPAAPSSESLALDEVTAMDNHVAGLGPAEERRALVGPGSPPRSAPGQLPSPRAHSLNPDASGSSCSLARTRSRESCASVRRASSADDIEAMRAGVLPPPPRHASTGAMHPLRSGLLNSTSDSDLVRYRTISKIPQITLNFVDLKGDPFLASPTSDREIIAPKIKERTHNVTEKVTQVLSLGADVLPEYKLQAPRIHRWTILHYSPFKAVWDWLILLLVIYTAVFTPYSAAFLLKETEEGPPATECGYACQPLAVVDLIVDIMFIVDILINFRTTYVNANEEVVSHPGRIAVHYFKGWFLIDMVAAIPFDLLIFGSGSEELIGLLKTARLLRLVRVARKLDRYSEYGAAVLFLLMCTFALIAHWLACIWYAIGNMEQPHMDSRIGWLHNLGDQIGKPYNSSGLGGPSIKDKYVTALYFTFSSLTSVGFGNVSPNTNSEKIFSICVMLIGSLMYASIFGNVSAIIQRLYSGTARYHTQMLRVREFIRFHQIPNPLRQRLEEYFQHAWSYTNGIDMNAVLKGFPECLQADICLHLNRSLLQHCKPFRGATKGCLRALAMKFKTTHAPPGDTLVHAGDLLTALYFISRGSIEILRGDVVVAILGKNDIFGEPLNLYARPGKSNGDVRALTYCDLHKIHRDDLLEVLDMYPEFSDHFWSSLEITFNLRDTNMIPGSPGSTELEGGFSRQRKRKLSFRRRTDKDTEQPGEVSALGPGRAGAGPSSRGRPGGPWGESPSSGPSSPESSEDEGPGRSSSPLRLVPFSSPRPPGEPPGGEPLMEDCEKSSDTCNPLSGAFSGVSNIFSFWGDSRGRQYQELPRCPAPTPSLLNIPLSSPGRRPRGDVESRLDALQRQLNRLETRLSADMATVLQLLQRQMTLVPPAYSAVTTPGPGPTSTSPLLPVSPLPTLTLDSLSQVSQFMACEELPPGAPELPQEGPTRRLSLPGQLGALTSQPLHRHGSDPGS

As for `Fc1cc(F)c(F)c(-c2ccc(N[C@H]3C[C@@H]4CN(CC5CCOCC5)C[C@@H]4C3)nn2)c1`, the pEC50 in [1] and in data set [8] was 5.72 in each case. The bioavailability (as a rule, dose-corrected exposure relative to a reference, in per cent) in data set [2] was not below 100%. For the same compound, the IC50 at 8 min in data set [3] is more than 30 µM. For the same compound, the AUC (usually the area under the concentration-time curve, a measure of exposure) came out at 30000 ng·h/mL in data set [4] and 1100 ng·h/mL in [10]. Further, the clearance (commonly a measure of how efficiently the substance is removed, as volume per time) in data set [5] was found to be 6.1 mL/min/kg. The inhibition (usually the change of the read-out against control, counted positive when it falls) in [6] worked out at 101%. Further, the solubility kinetic in [7] turned out to be 85.1 µM (≈ 36.8 µg/mL). For the same compound, the Cmax (as a rule, the maximum level reached in the sampled fluid or tissue) in data set [9] came to 17000 ng/mL. For the same compound, the pIC50 (usually the IC50 on a negative log10 scale, so that one unit is a factor of ten) in data set [11] is 5.46; in data set [15], 8.39. For the same compound, the Kp (as a rule, tissue or fluid exposure divided by exposure in the circulation) at 1 h in data set [12] was found to be 3.4. The Vd in [13] worked out at 6.7 L/kg. Further, the “inhibition (INH)” value in data set [14] came out at 94%. Also, in [16], the half-life was 13 h. In addition, the Activity in data set [17] was determined as 65.2%.
